According to ChEMBL document CHEMBL2311438, “Synthesis and biological evaluation of 4-hydroxy-4-(4-methoxyphenyl)-substituted proline and pyrrolidin-2-ylacetic acid derivatives as GABA uptake inhibitors” (Bioorg Med Chem, 2013):

What was measured:
[1] = species on record: Bos taurus; assay: Inhibition of GAT1-mediated [3H]GABA uptake in bovine frontal cortex membrane fraction 2B assessed as remaining GABA uptake activity preincubated at 100 uM for 10 mins by scintillation counting; format: cell membranes
Procedure, shortened: (§1)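 Preliminary single-concentration screen giving percent remaining GABA uptake. Membranes were preincubated with compound for 10 min at 37 °C in Tris-HCl pH 7.2 saline with glucose. Then 50 nM [³H]GABA plus unlabelled GABA was added for 4 min at 37 °C. Filtration harvest onto NaCl-presoaked glass-fibre filters, saline washes, liquid scintillation counting. IC50 pursued only when uptake fell below 50%.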

[2] = Inhibition of GAT3-mediated [3H]GABA uptake in bovine brain stem membrane fraction 2C compound preincubated for 10 mins by scintillation counting; format: cell membranes, Bos taurus
Procedure, shortened: (§2)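 50 nM [³H]GABA plus unlabelled GABA added, then 4 min at 37 °C. Stopped by filtration through glass-fibre filters presoaked in 0.9% NaCl, washed, scintillation counted. Triplicate; IC50 as mean ± SEM.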

[3] = Inhibition of GAT1-mediated [3H]GABA uptake in bovine frontal cortex membrane fraction 2B compound preincubated for 10 mins by scintillation counting; format: cell membranes, Bos taurus; procedure, shortened: as §2
[4] = Inhibition of GAT3-mediated [3H]GABA uptake in porcine brain stem membrane fraction 2C compound preincubated for 10 mins by scintillation counting; format: cell membranes, Sus scrofa; procedure, shortened: as §2
[5] = Inhibition of GAT1-mediated [3H]GABA uptake in porcine frontal cortex membrane fraction 2B compound preincubated for 10 mins by scintillation counting; format: cell membranes, Sus scrofa; procedure, shortened: as §2
[6] = species on record: Sus scrofa; assay: Inhibition of GAT3-mediated [3H]GABA uptake in porcine brain stem membrane fraction 2C assessed as remaining GABA uptake activity preincubated at 100 uM for 10 mins by scintillation counting; format: cell membranes; procedure, shortened: as §1
[7] = species on record: Sus scrofa; assay: Inhibition of GAT1-mediated [3H]GABA uptake in porcine frontal cortex membrane fraction 2B assessed as remaining GABA uptake activity preincubated at 100 uM for 10 mins by scintillation counting; format: cell membranes; procedure, shortened: as §1
[8] = species on record: Bos taurus; assay: Inhibition of GAT3-mediated [3H]GABA uptake in bovine brain stem membrane fraction 2C assessed as remaining GABA uptake activity preincubated at 100 uM for 10 mins by scintillation counting; format: cell membranes; procedure, shortened: as §1
[9] = species on record: Bos taurus; assay: Inhibition of GAT3-mediated [3H]GABA uptake in calf brain stem membrane fraction 2C assessed as remaining GABA uptake activity preincubated at 100 uM for 10 mins by scintillation counting; format: cell membranes; procedure, shortened: as §1
[10] = Inhibition of GAT3-mediated [3H]GABA uptake in calf brain stem membrane fraction 2C compound preincubated for 10 mins by scintillation counting; format: cell membranes, Bos taurus; procedure, shortened: as §2
[11] = species on record: Bos taurus; assay: Inhibition of GAT1-mediated [3H]GABA uptake in calf frontal cortex membrane fraction 2B assessed as remaining GABA uptake activity preincubated at 100 uM for 10 mins by scintillation counting; format: cell membranes; procedure, shortened: as §1
[12] = Inhibition of GAT1-mediated [3H]GABA uptake in calf frontal cortex membrane fraction 2B compound preincubated for 10 mins by scintillation counting; format: cell membranes, Bos taurus; procedure, shortened: as §2

IC50 [4] | IC50 [5] | Activity [6] | Activity [7] | SMILES | further results
 |  |  |  | COc1ccc([C@]2(O)C[C@@H](C(=O)O)N(CCC=C(c3ccccc3)c3ccccc3)C2)cc1 | Activity [1]: > 50%; IC50 [2]: 237 µM; IC50 [3]: > 100 µM
78.9 µM | 75.2 µM |  |  | COc1ccc(C(OCCN2C[C@@](O)(c3ccc(OC)cc3)C[C@H]2CC(=O)O)(c2ccc(OC)cc2)c2ccc(OC)cc2)cc1 | 
 |  |  |  | COc1ccc(C(OCCN2C[C@](O)(c3ccc(OC)cc3)C[C@H]2C(=O)O)(c2ccc(OC)cc2)c2ccc(OC)cc2)cc1 | IC50 [2]: 29.7 µM; IC50 [3]: 45.1 µM
> 100 µM | > 100 µM | > 50% | > 50% | COc1ccc([C@@]2(O)CN[C@H](C(=O)O)C2)cc1 | 
> 100 µM | > 100 µM | > 50% | > 50% | COc1ccc([C@]2(O)CN[C@@H](CC(=O)O)C2)cc1 | 
66.7 µM | 48.4 µM |  |  | COc1ccc(C(OCCN2C[C@](O)(c3ccc(OC)cc3)C[C@H]2CC(=O)O)(c2ccc(OC)cc2)c2ccc(OC)cc2)cc1 | 
66.1 µM | 59.2 µM |  |  | COc1ccc(C(OCCN2C[C@@](O)(c3ccc(OC)cc3)C[C@@H]2CC(=O)O)(c2ccc(OC)cc2)c2ccc(OC)cc2)cc1 | 
 | 71 µM |  |  | COc1ccc(C(OCCN2C[C@](O)(c3ccc(OC)cc3)C[C@@H]2C(=O)O)(c2ccc(OC)cc2)c2ccc(OC)cc2)cc1 | Activity [8]: > 50%; IC50 [2]: > 100 µM
> 100 µM | 114 µM | > 50% |  | COc1ccc([C@@]2(O)C[C@H](CC(=O)O)N(CCC=C(c3sccc3C)c3sccc3C)C2)cc1 | 
38 µM | 56 µM |  |  | COc1ccc(C(OCCN2C[C@@](O)(c3ccc(OC)cc3)C[C@@H]2C(=O)O)(c2ccc(OC)cc2)c2ccc(OC)cc2)cc1 | 
124 µM | > 100 µM |  | > 50% | COc1ccc([C@]2(O)C[C@@H](CC(=O)O)N(CCC=C(c3sccc3C)c3sccc3C)C2)cc1 | 
> 100 µM | > 100 µM | > 50% | > 50% | COc1ccc([C@]2(O)CN[C@@H](C(=O)O)C2)cc1 | 
> 100 µM | > 100 µM | > 50% | > 50% | COc1ccc([C@]2(O)C[C@H](CC(=O)O)N(CCC=C(c3sccc3C)c3sccc3C)C2)cc1 | 
 |  |  |  | COc1ccc([C@@]2(O)C[C@@H](C(=O)O)N(CCC=C(c3ccccc3)c3ccccc3)C2)cc1 | Activity [8]: > 50%; Activity [1]: > 50%; IC50 [2]: > 100 µM; IC50 [3]: > 100 µM
122 µM | > 100 µM |  | > 50% | COc1ccc([C@@]2(O)C[C@@H](CC(=O)O)N(CCC=C(c3sccc3C)c3sccc3C)C2)cc1 | 
 |  |  |  | COc1ccc(C(OCCN2C[C@@](O)(c3ccc(OC)cc3)C[C@H]2C(=O)O)(c2ccc(OC)cc2)c2ccc(OC)cc2)cc1 | IC50 [2]: 63.3 µM; IC50 [3]: 68.1 µM
> 100 µM | > 100 µM | > 50% | > 50% | COc1ccc([C@@]2(O)CN[C@H](CC(=O)O)C2)cc1 | 
65.4 µM | 64.5 µM |  |  | COc1ccc(C(OCCN2C[C@](O)(c3ccc(OC)cc3)C[C@@H]2CC(=O)O)(c2ccc(OC)cc2)c2ccc(OC)cc2)cc1 | 
 |  |  |  | COc1ccc([C@@]2(O)C[C@H](C(=O)O)N(CCC=C(c3ccccc3)c3ccccc3)C2)cc1 | Activity [9]: > 50%; IC50 [10]: > 100 µM; Activity [11]: > 50%; IC50 [12]: > 100 µM
 |  |  |  | COc1ccc([C@]2(O)C[C@H](C(=O)O)N(CCC=C(c3ccccc3)c3ccccc3)C2)cc1 | Activity [9]: > 50%; IC50 [10]: > 100 µM; Activity [11]: > 50%; IC50 [12]: > 100 µM
